Here are results for 3 molecules from PMC8501684 (International Journal for Parasitology: Drugs and Drug …, 2021).

In general, IC50 refers to the concentration that inhibits the measured activity by half. What is called CC50 is the concentration giving 50% cytotoxicity. A low value points to harm at low concentration.

The test system of series [1] is Naegleria fowleri ATCC® 30808™ trophozoites. Kind of series: In vitro activity assay. Type of series: cell-based. As to conditions: for N. fowleri ATCC® 30808™ SI (CC50/IC50): selectivity index, CC50 J774A.1 / IC50 ATCC 30808. Summed up: (§1)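 Both strains were grown axenically at 37 °C in 2% Bactocasitone with 10% FBS, penicillin G and streptomycin. Trophozoites from a 2*10^5 cells/ml stock were seeded in duplicate with serial compound dilutions in the same medium, plus a medium-only negative control. AlamarBlue (10% of medium volume) was added for 48 h at 37 °C with slight agitation, read at 570 nm […] with a 630 nm reference. Inhibitory concentrations came from non-linear regression; experiments were done in triplicate and averaged.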

Series [2] has as its system Naegleria fowleri ATCC® 30215™ trophozoites. The series can be described thus: In vitro activity assay. The following applies: for N. fowleri ATCC® 30215™ SI (CC50/IC50): selectivity index, CC50 J774A.1 / IC50 ATCC 30215. Type of series: cell-based. In a few lines: as §1
Another series can be described thus: Cytotoxicity assay. The format is cell-based. As to conditions: mouse, J774A.1 murine macrophage cells. Summed up: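 J774A.1 macrophages were kept in DMEM with 10% FBS and 10 μg/mL gentamicin at 37 °C, 5% CO2. Cells from a 10^5 cells/ml stock got a range of compound concentrations plus AlamarBlue (10% of medium volume), with a medium-only negative control. Incubation was 24 h at 37 °C in 5% CO2, and CC50 was derived from the read-out.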

For series [3] the following is noted: ref Tian et al., 2016; cited from earlier work.
For series [4] the following is noted: various species plasma; ref Tian et al., 2016; cited from earlier work.

Turning to `C[C@@H]1[C@H](O)[C@@H](C)/C=C/C=C/C=C/C=C/C=C/C=C/C=C/[C@H](O[C@@H]2O[C@H](C)[C@@H](O)[C@H](N)[C@@H]2O)C[C@@H]2O[C@](O)(C[C@@H](O)C[C@@H](O)[C@H](O)CC[C@@H](O)C[C@@H](O)CC(=O)O[C@H]1C)C[C@H](O)[C@H]2C(=O)O` [Amphotericin B], the concentration for half-maximal inhibition (IC50) was 121 ± 32 nM in series [1] (Naegleria fowleri, ATCC30808, 48 h, read-out: N. fowleri ATCC® 30808™ IC50) and 166 ± 26 nM in series [2] (Naegleria fowleri, ATCC30215, 48 h, read-out: N. fowleri ATCC® 30215™ IC50). Besides, in series [1], the “N. fowleri ATCC® 30808™ SI (CC50/IC50)” value is on record as no less than 1652.893. Moreover, in series [2], the “N. fowleri ATCC® 30215™ SI (CC50/IC50)” value is recorded as no less than 1204.819. For the same molecule, in “Cytotoxicity assay”, the half-maximal cytotoxic concentration (CC50) at 24 h was no less than 200 µM.

Consider `CCCCCCCCCCCCCCCCOP(=O)([O-])OCC[N+](C)(C)C` [Miltefosine], for which the “N. fowleri ATCC® 30808™ SI (CC50/IC50)” value in series [1] was 3.301. Besides, the “N. fowleri ATCC® 30215™ SI (CC50/IC50)” value in series [2] worked out at 1.568. This molecule also showed a CC50 at 24 h in the series “Cytotoxicity assay” of 128 ± 8.85 µM.

Take `CCCCC1OC(=O)c2cc(Br)ccc21` (stereo not drawn) [Br-NBP, 3-butyl-6-bromo-1(3H)-isobenzofuranone]: in series [3], the half-life result was “short half-life”, the pharmacokinetic profile result is “good dose-linear pharmacokinetic profile” and the tissue distribution entry is on record as “wide tissue distribution”. Besides, in series [4], the “protein binding to plasma” value is on record as “different degree protein binding to various species plasma”.
